Exocytosis inh = blocks lytic granule exocytosis; actives 0.66% (n = 360,000); inhibition, % at 10 µM; AID 651702; TALL-104 LAMP-1 surface exposure, flow cytometry; cells stimulated with thapsigargin and PMA;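 active means inhibition above about 55%, limit read from the data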
XBP1 UPR activ = adaptive UPR (XBP1) activation; activation, % at 20 µM; AID 463104; actives 0.33% (n = 330,000); CHO-XBP1 luciferase reporter, IRE1-XBP1 UPR activation, luminescence; percent of tunicamycin response, DMSO as zero;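 active means versus positive control, 20 µM dose yields 30% or more activation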
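Material: CHO-XBP1 cells stably carrying IRE1-XBP1-driven luciferase reporter | Medium: F12 with 10% serum | Compound dosing: 20 µM single concentration, DMSO 1% | Incubation: Overnight seeding at 37 °C, 6 h compound treatment at 37 °C | Detection: Steady-Glo luminescence read | Read-out basis: % activation of reporter signal versus tunicamycin and DMSO controls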
ABHD5 PLIN5 PPI = blocks binding of human ABHD5 to perilipin-5; Q00G26+Q8WTS1; Split G. princeps luciferase complementation, luminescence, 4 h; inhibition, % at 4 µM; actives 0.78% (n = 360,000); AID 602281;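 active means inhibition above the mean inhibition across every tested compound plus 3 SD, cut at about 22% in these data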
UPR CHOP act = activators of apoptotic arm of unfolded protein response (CHOP); CHO-CHOP luciferase reporter, UPR activation, luminescence; percent of tunicamycin response over DMSO baseline; activation, % at 10 µM; actives 0.34% (n = 330,000); AID 449763;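 active means at 10 µM dose, activation of 40% or more, normalized to positive control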
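System: CHO-CHOP luciferase reporter cell line | Buffer or medium: F12 medium containing 10% fetal bovine serum | Doses: One dose, 10 µM in 0.5% DMSO | Times: 6 h compound exposure at 37 °C after overnight seeding | Signal: Luciferase luminescence | Read-out: % activation vs tunicamycin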
Mdm2 MdmX PPI = inhibitors of human Mdm2/MdmX interaction. O15151+Q00987. SaOS-2 split-luciferase Mdm2/MdmX complementation, luminescence. inhibition, % at 8 µM. actives 3% (n = 330,000). AID 485346;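 active means inhibition of at least 50% at 8 µM in the primary screen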
Mdm2 MdmX conf = human Mdm2/MdmX binding inhibition, confirmed. luminescent assay. actives 55% (n = 10,000). inhibition, % at 8 µM. shares compounds with Mdm2 MdmX PPI; in the data active means inhibition above about 40%
Full FLuc ctr = full-length luciferase inhibition in Mdm2/MdmX counter-screen | shares compounds with Mdm2 MdmX PPI | SaOS-2 full-length luciferase counterscreen, luminescence | inhibition, % at 8 µM | actives 77% (n = 6,200);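 active means mean inhibition at 8 µM reaching about 37%, which flags the compound as non-specific, limit read from the data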;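 further: p53-null SaOS-2 cells with luciferase driven by a doxycycline-inducible promoter; compound on cells about two nights before reading with doxycycline added after day one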
Numbers stand for hits; 0 = inactive; - = no result shown. Only some compounds are listed: those with a hit (about 4% of all), similar ones and a draw of the others.

SMILES	Exocytosis inh	XBP1 UPR activ	ABHD5 PLIN5 PPI	UPR CHOP act	Mdm2 MdmX PPI	Mdm2 MdmX conf	Full FLuc ctr
N#C/C(=C/c1ccc(Br)o1)C(N)=S	-	0	-	0	75.5	42.6	63.5
CC(=O)Nc1ccc(NC(=O)CSc2nnnn2-c2ccc3c(c2)OCCO3)cc1	0	0	0	0	51	0	-
COc1cccc2cc(C(=O)NCc3ccco3)c(=O)oc12	0	0	0	0	0	-	-
CCN(C[C@H]1N[C@@](CC)(C(=O)OC)[C@H]2C(=O)N(Cc3ccccc3)C(=O)[C@@H]12)C(=O)c1ccc(C(C)(C)C)cc1	0	0	0	0	74.7	68.2	55.0
CCOC(=O)C1=C(C)Nc2nc3ccccc3n2C1c1ccccc1 (stereo not given)	0	0	0	0	54	0	-
C=CC(C)(C)c1c(O)c(CC=C(C)C)c(O)c2c(=O)c3ccc(O)c(O)c3oc12	0	0	0	0	91.8	85.6	54.9
CCOC(=O)c1ccc2nc(Nc3nc4ccc(F)cc4s3)sc2c1	0	0	0	0	82.4	59.6	0
Cc1onc(C(=O)N2CCN(C(c3ccccc3)c3ccccc3)CC2)c1[N+](=O)[O-]	0	0	0	0	71.4	88.3	51.9
O=c1c(Cl)c(N2CCCCC2)cnn1-c1nc2ccccc2[nH]1	0	0	0	0	52.5	56.3	62.6
O=C1C(=O)c2ccccc2C(O)=C1C1CCC(c2ccc(Cl)cc2)CC1 (stereo not given)	0	0	0	0	89.9	0	-
CCN1C(=O)c2cccc3c(NC(=O)C4CCCCC4)ccc1c23	0	0	0	0	55	0	-
CCOc1ccccc1C(=O)Nc1ccc2nc(N3CCN(c4ncccn4)CC3)cc(C)c2c1	-	0	-	0	96	84	51
CCOc1cccc(/C=N/Nc2ccc(S(=O)(=O)N(CC)CC)cn2)c1O	0	0	0	0	81	85	55
CCc1nc2ccccc2c(C(=O)O)c1C	0	0	0	0	0	-	-
COc1ccc(C(=O)c2ccc(N(C)C)cc2)c(OC)c1	0	0	0	0	62	48	37
O=C(Nc1ccccc1)c1nc[nH]c1C(=O)NCCN(CCNC(=O)c1[nH]cnc1C(=O)Nc1ccccc1)CCNC(=O)c1[nH]cnc1C(=O)Nc1ccccc1	0	0	0	0	62.2	0	-
COc1ccc(CCN2CC(C(=O)Nc3nnc(Cc4ccccc4)s3)CC2=O)cc1OC (stereo not given)	0	0	0	0	0	-	-
COc1ccc(C(C#N)c2nc3ccccc3nc2Cl)cc1 (stereo not given)	0	0	0	0	52	0	-
COC(=O)[C@]1(C)N[C@H](c2ccc(-c3ccc(OC)cc3)cc2)[C@@H]2C(=O)N(C)C(=O)[C@@H]21	0	0	0	0	0	-	-
Cc1cc(C)c2cc(C#N)c(SCC(=O)Nc3ccc4c(c3)OCO4)nc2c1	0	0	0	0	79.8	0	-
COc1ccc(-c2cc3c(=O)n(CC(=O)NCCCN4CCC(Cc5ccccc5)CC4)ncn3n2)cc1	0	0	0	0	87	0	68
CN(C(=O)c1cccc(NC(=O)C2CCCN(C(=O)OC(C)(C)C)C2)c1)C1CCC1 (stereo not given)	0	0	0	0	0	-	-
O=S(=O)(NCC1CCCO1)c1ccc(S(=O)(=O)N(Cc2ccccn2)C2CC2)cc1 (stereo not given)	0	0	0	0	0	-	-
CCOc1cc(/C=C/c2cc(C(=O)O)c3ccccc3n2)ccc1O	0	0	0	0	0	-	-
O=C(COC(=O)c1cccc(S(=O)(=O)N2CCc3ccccc3C2)c1)NCc1ccco1	0	0	0	0	0	-	-
SMILES	Exocytosis inh	XBP1 UPR activ	ABHD5 PLIN5 PPI	UPR CHOP act	Mdm2 MdmX PPI	Mdm2 MdmX conf	Full FLuc ctr
Clc1ccc(C(c2nnnn2C2CCCC2)N2CCN(Cc3ccncc3)CC2)cc1 (stereo not given)	0	0	0	0	0	-	-
O=C(O)c1cccc(COc2ccc(CO)cc2Cl)c1	0	0	0	0	90	88	0
COC(=O)Cn1c(=NC(=O)c2ccc(S(=O)(=O)N3CCOCC3)cc2)sc2cc(S(N)(=O)=O)ccc21	0	0	0	0	0	-	-
Cc1ccc(Sc2ncnc3onc(C)c23)c(C)c1	0	-	0	-	-	-	-
COc1cccc(-c2cc(=O)c3cc(NC(=O)c4ccc(Cl)cc4)ccc3[nH]2)c1	0	0	0	0	0	-	-
CC(C)N1CCN(c2ccc(OC[C@H]3CO[C@](Cn4cncn4)(c4ccc(Cl)cc4Cl)O3)cc2)CC1	0	0	0	0	0	-	-
COc1nn(-c2ccccc2)c(=O)c(Cl)c1Cl	0	0	0	0	100	62	0
Nc1nc(Nc2cccc3ccccc23)nc(C2CCCC2=O)n1 (stereo not given)	-	0	-	0	0	-	-
Cc1[nH]nc(NCCO)c1[N+](=O)[O-]	0	0	0	0	0	-	-
COc1cc(-c2cc(-c3ccc(O)cc3)nc(N)c2C#N)ccc1O	0	0	0	0	81	54	92
CCN1C(=O)/C(=C/c2nc3ccccc3c(=O)n2-c2ccc(C)cc2)c2ccccc21	0	0	0	0	83	62	86
COc1ccc2ccccc2c1/C=N/O	0	0	0	0	0	-	-
Cc1nn(-c2ccccc2)c2c1C(c1ccc(O)c(O)c1)N1C(=N2)C(Nc2ccccc2)=Nc2ccccc21 (stereo not given)	0	0	0	0	83	45	40
CN(C)c1ccccc1C(=O)c1ccccc1N(C)C	0	0	0	0	0	-	-
Cc1ccc2nc(-c3cccc(NC(=O)c4ccc5c(c4)OCCO5)c3)oc2c1	0	0	0	0	0	-	-
FC(F)(F)c1cc(CCN2CCNC[C@@H]2CC2CCCCC2)cc(C(F)(F)F)c1	0	0	0	0	99.6	0	-
COC(=O)C1C2C=CC3(CN(C(C)C)C(=O)C13)O2 (stereo not given)	0	0	0	0	0	-	-
CCC(C)Nc1nc(N)c([N+](=O)[O-])c(Nc2ccccc2OC)n1 (stereo not given)	0	0	0	0	59	0	-
CCOc1ccc(NC(=O)CN(C)C(=O)C2CC(=O)N(CCc3ccc(OC)c(OC)c3)C2)cc1OCC (stereo not given)	0	-	0	-	-	-	-
COC(=O)C1=C(C)N(CCCC(=O)O)C(=O)NC1c1ccc(Cl)cc1 (stereo not given)	0	0	0	0	0	-	-
COC(=O)C1=C(C)N(Cc2ccccc2)C(=NCCc2c[nH]c3ccccc23)N[C@H]1c1ccccc1	0	0	0	0	55.4	0	-

Screens as filed in PubChem BioAssay.
